Converted amounts (≈) assume the structure as drawn.
Tests used:
Type in all cases: functional
[1] = test system: Streptococcus pneumoniae; assay: Antibacterial activity against Streptococcus pneumoniae by agar microdilution method
Outline: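 MIC read by agar microdilution following NCCLS standard M7-A6 (2003), against a panel of 3 Streptococcus pneumoniae clinical isolates. Values in µg/mL, given as a range where the isolates differed.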

[2] = test system: Staphylococcus epidermidis; assay: Antibacterial activity against methicillin-susceptible Staphylococcus epidermidis by agar microdilution method
Outline: (§1)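 MIC by agar microdilution following NCCLS standard M7-A6 (2003), tested against clinical isolates: MRSA n = 6, MRSE n = 5, MSSA n = 5, MSSE n = 5; values given as a single MIC or a range across isolates.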

[3] = test system: Staphylococcus aureus; assay: Antibacterial activity against methicillin-resistant Staphylococcus aureus by agar microdilution method; outline: as §1
[4] = test system: Staphylococcus epidermidis; assay: Antibacterial activity against methicillin-resistant Staphylococcus epidermidis by agar microdilution method; outline: as §1
[5] = test system: Staphylococcus aureus; assay: Antibacterial activity against methicillin-susceptible Staphylococcus aureus by agar microdilution method; outline: as §1

Row | Compound | MIC [1] [µg/mL] | MIC [2] [µg/mL] | MIC [3] [µg/mL] | MIC [4] [µg/mL] | MIC [5] [µg/mL]
1 | C=C[C@]1(C)C[C@@H](OC(=O)N2Cc3c(NC(=O)[C@@H](N)C(C)C)cccc3C2=O)[C@]2(C)[C@H](C)CC[C@]3(CCC(=O)[C@H]32)[C@@H](C)[C@@H]1O.Cl | 0.5 | 0.5 | 0.5 | 0.5 | 0.5
2 | C=C[C@]1(C)C[C@@H](OC(=O)N2Cc3ccc(NC(=O)[C@H](C)N)cc3C2=O)[C@]2(C)[C@H](C)CC[C@]3(CCC(=O)[C@H]32)[C@@H](C)[C@@H]1O.Cl | 0.5 | 0.5 | 0.5 | 0.5 | 0.5
3 | C=C[C@]1(C)C[C@@H](OC(=O)N2Cc3ccc(NC(=O)[C@@H](N)C(C)C)cc3C2=O)[C@]2(C)[C@H](C)CC[C@]3(CCC(=O)[C@H]32)[C@@H](C)[C@@H]1O.Cl | 2 | 1 | 1 | 1 | 1
4 | C=C[C@]1(C)C[C@@H](OC(=O)N2CCc3cc(OC)ccc3C2=O)[C@]2(C)[C@H](C)CC[C@]3(CCC(=O)[C@H]32)[C@@H](C)[C@@H]1O | 2 (≈ 3.82 µM) | 1 (≈ 1.91 µM) | 2 (≈ 3.82 µM) | 0.5 (≈ 0.955 µM) | 1 (≈ 1.91 µM)
5 | C=C[C@]1(C)C[C@@H](OC(=O)N2CCc3ccccc3C2=O)[C@]2(C)[C@H](C)CC[C@]3(CCC(=O)[C@H]32)[C@@H](C)[C@@H]1O | 0.25 (≈ 0.506 µM) | 0.25 (≈ 0.506 µM) | 0.25 (≈ 0.506 µM) | 0.25 (≈ 0.506 µM) | 0.25 (≈ 0.506 µM)
6 | C=C[C@]1(C)C[C@@H](OC(=O)N2CCc3ccc([N+](=O)[O-])cc3C2=O)[C@]2(C)[C@H](C)CC[C@]3(CCC(=O)[C@H]32)[C@@H](C)[C@@H]1O | 2 (≈ 3.71 µM) | 1 (≈ 1.86 µM) | 1 (≈ 1.86 µM) | 1 (≈ 1.86 µM) | 1 (≈ 1.86 µM)
7 | C=C[C@]1(C)C[C@@H](OC(=O)N2CCc3cc(OCCN4CCOCC4)ccc3C2=O)[C@]2(C)[C@H](C)CC[C@]3(CCC(=O)[C@H]32)[C@@H](C)[C@@H]1O | 0.5 (≈ 0.803 µM) | 0.5 (≈ 0.803 µM) | 0.5 (≈ 0.803 µM) | 0.5 (≈ 0.803 µM) | 0.5 (≈ 0.803 µM)
8 | C=C[C@]1(C)C[C@@H](OC(=O)N2CCc3cc(OCCN4CCCCC4)ccc3C2=O)[C@]2(C)[C@H](C)CC[C@]3(CCC(=O)[C@H]32)[C@@H](C)[C@@H]1O | 1 (≈ 1.61 µM) | 0.5 (≈ 0.805 µM) | 0.5 (≈ 0.805 µM) | 1 (≈ 1.61 µM) | 0.5 (≈ 0.805 µM)
9 | C=C[C@]1(C)C[C@@H](OC(=O)N2CCc3cc(OCCN4CCN(C)CC4)ccc3C2=O)[C@]2(C)[C@H](C)CC[C@]3(CCC(=O)[C@H]32)[C@@H](C)[C@@H]1O | 0.5 (≈ 0.786 µM) | 0.5 (≈ 0.786 µM) | 0.5 (≈ 0.786 µM) | 0.5 (≈ 0.786 µM) | 0.5 (≈ 0.786 µM)
10 | C=C[C@]1(C)C[C@@H](OC(=O)N2CCc3cc(OCCCN4CCOCC4)ccc3C2=O)[C@]2(C)[C@H](C)CC[C@]3(CCC(=O)[C@H]32)[C@@H](C)[C@@H]1O | 0.5 (≈ 0.785 µM) | 0.5 (≈ 0.785 µM) | 0.5 (≈ 0.785 µM) | 0.5 (≈ 0.785 µM) | 0.5 (≈ 0.785 µM)
11 | C=C[C@]1(C)C[C@@H](OC(=O)N2CCc3cc(OCCCN4CCCCC4)ccc3C2=O)[C@]2(C)[C@H](C)CC[C@]3(CCC(=O)[C@H]32)[C@@H](C)[C@@H]1O | 0.5 (≈ 0.788 µM) | 0.5 (≈ 0.788 µM) | 0.5 (≈ 0.788 µM) | 0.5 (≈ 0.788 µM) | 0.5 (≈ 0.788 µM)
12 | C=C[C@]1(C)C[C@@H](OC(=O)N2CCc3cc(OCCCN4CCN(C)CC4)ccc3C2=O)[C@]2(C)[C@H](C)CC[C@]3(CCC(=O)[C@H]32)[C@@H](C)[C@@H]1O | 0.5 (≈ 0.769 µM) | 0.5 (≈ 0.769 µM) | 0.5 (≈ 0.769 µM) | 0.5 (≈ 0.769 µM) | 0.5 (≈ 0.769 µM)
13 | C=C[C@]1(C)C[C@@H](OC(=O)N2CCc3cc(OCCCCN4CCOCC4)ccc3C2=O)[C@]2(C)[C@H](C)CC[C@]3(CCC(=O)[C@H]32)[C@@H](C)[C@@H]1O | 0.5 (≈ 0.768 µM) | 0.5 (≈ 0.768 µM) | 0.5 (≈ 0.768 µM) | 0.5 (≈ 0.768 µM) | 0.5 (≈ 0.768 µM)
14 | C=C[C@]1(C)C[C@@H](OC(=O)N2CCc3ccc(N)cc3C2=O)[C@]2(C)[C@H](C)CC[C@]3(CCC(=O)[C@H]32)[C@@H](C)[C@@H]1O | 0.0625 (≈ 0.123 µM) | 0.0625 (≈ 0.123 µM) | 0.0625 (≈ 0.123 µM) | 0.0625 (≈ 0.123 µM) | 0.0625 (≈ 0.123 µM)
15 | C=C[C@]1(C)C[C@@H](OC(=O)NC(=O)c2ccc(OC)cc2)[C@]2(C)[C@H](C)CC[C@]3(CCC(=O)[C@H]32)[C@@H](C)[C@@H]1O | 0.0625 (≈ 0.126 µM) | – | – | – | –
16 | CC(=O)NC[C@H]1CN(c2ccc(N3CCOCC3)c(F)c2)C(=O)O1 [LINEZOLID] | – | 0.5 (≈ 1.48 µM) | – | – | 0.5 (≈ 1.48 µM)
17 | C=C[C@]1(C)C[C@@H](OC(=O)CS[C@@H]2C[C@H]3CC[C@@H](C2)N3C)[C@]2(C)[C@H](C)CC[C@]3(CCC(=O)[C@H]32)[C@@H](C)[C@@H]1O [RETAPAMULIN] | 0.0625 (≈ 0.121 µM) | 0.0625 (≈ 0.121 µM) | 0.125 (≈ 0.241 µM) | 0.125 (≈ 0.241 µM) | 0.0625 (≈ 0.121 µM)

— ChEMBL document CHEMBL1938381, “Design, synthesis, and structure-activity relationship studies of conformationally restricted mutilin 14-carbamates” (2012)
